# Measurements published in ChEMBL document CHEMBL2057099, “Synthesis of rocaglamide hydroxamates and related compounds as eukaryotic translation inhibitors: synthetic and biological studies” (J Med Chem, 2012).
# pIC50: −log10 of the molar value. Calls of active or inactive are those of the source. The rule behind the calls is not given here.
# Key:
# [1] = target: T1, Eukaryotic initiation factor 4A-I (Homo sapiens, UniProt P60842); assay: Inhibition of eIF4A1-mediated protein synthesis in human HeLA cells assessed as inhibition of [35S]Met incorporation by scintillation counting; format: cell-based
# T1 sequence (P60842 whole entry): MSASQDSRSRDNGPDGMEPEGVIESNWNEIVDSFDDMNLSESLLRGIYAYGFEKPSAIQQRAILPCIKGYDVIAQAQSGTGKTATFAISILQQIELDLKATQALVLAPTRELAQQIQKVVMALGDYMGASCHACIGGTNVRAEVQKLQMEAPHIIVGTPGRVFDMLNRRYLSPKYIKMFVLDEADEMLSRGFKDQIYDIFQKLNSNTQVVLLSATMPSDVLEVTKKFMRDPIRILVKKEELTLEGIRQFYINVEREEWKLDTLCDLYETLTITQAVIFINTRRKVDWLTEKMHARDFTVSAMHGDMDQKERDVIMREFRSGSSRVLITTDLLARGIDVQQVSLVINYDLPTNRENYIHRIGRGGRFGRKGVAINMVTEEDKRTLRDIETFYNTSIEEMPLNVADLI
# Method in brief: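 HeLa cells treated with compound or DMSO vehicle. Protein synthesis measured as 35S-Met incorporation, normalised to total protein content and expressed relative to the DMSO control. Values are the average of duplicates with the error of the mean.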
# [2] = target: Eukaryotic initiation factor 4A-I (Oryctolagus cuniculus) (UniProt P29562); assay: Inhibition of eIF4A1-mediated FF/HCV/Ren cap-dependent mRNA translation in rabbit reticulocyte lysate by reporter gene assay
# Eukaryotic initiation factor 4A-I (Oryctolagus cuniculus), sequence (P29562 whole entry): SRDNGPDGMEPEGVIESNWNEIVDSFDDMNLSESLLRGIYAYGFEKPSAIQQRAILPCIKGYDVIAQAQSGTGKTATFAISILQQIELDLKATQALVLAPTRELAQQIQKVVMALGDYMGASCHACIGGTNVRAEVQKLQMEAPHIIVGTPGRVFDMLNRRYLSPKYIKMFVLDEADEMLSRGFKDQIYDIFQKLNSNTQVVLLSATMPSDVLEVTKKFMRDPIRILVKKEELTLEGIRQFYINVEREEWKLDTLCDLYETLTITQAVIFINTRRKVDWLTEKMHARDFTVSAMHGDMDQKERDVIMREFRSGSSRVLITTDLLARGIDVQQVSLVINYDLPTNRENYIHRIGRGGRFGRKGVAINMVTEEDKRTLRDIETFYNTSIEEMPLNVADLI
# [3] = Solubility of the compound at pH 6.2; format: physicochemical; settings: buffer
# Method in brief: (§1)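 Solubility measured at pH 5.0, 6.2 and 7.4.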
# [4] = Solubility of the compound at pH 7.4; format: physicochemical; settings: buffer; method in brief: as §1
# [5] = target: T1, Eukaryotic initiation factor 4A-I; assay: Inhibition of recombinant eIF4A1 assessed as eIF4A1/[32P]mRNA complex formation at 1 to 10 uM after 10 mins by scintillation counting in presence of hippuristanol
# Mus musculus [6] = assay: Hematotoxicity in C57Bl/6 mouse assessed as effect on CD4 T cells at 0.2 mg/kg, ip administered for 5 days measured 2 hrs post last dose by FACS analysis; format: organism-based, T-cell; set-up: dose 0.2 mg/kg, route intraperitoneal; settings: in vivo
# [7] = Plasma protein binding in human after 4 hrs; format: ADME, cell-free; settings: read-out: PPB (converted)
# Method in brief: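 Human plasma protein binding measured after 4 h exposure.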
# [8] = target: T1, Eukaryotic initiation factor 4A-I; assay: Inhibition of eIF4A1-mediated protein synthesis in human BJAB cells assessed as inhibition of [35S]Met incorporation after 1 hr by scintillation counting; format: cell-based
# Method in brief: (§2)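 BJAB lymphoma cells exposed to compound for 1 h or 72 h. Protein synthesis measured as 35S-Met incorporation, normalised to total protein content and expressed relative to DMSO vehicle. Duplicates.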
# [9] = target: T1, Eukaryotic initiation factor 4A-I; assay: Inhibition of recombinant eIF4A1 assessed as depletion of eIF4A1/2 from eIF4F complex at 1 to 10 uM after 1 hr by Western blot analysis
# Method in brief: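 eIF4F complex isolated by m7GTP affinity purification. Eluates resolved on 10% SDS-PAGE, then Western blot for eIF4E and eIF4AI/II.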
# [10] = Solubility of the compound at pH 5; format: physicochemical; settings: buffer; method in brief: as §1
# [11] = Permeability of the compound by PAMPA assay at pH 6.2; format: ADME
# BJAB = assay: Cytotoxicity against human BJAB cells after 72 hrs by PI-staining based flow cytometric analysis; format: functional, cell-based
# Method in brief: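 BJAB cells exposed 72 h to a concentration series. Viability by propidium iodide staining and flow cytometry, plotted relative to vehicle (DMSO). Mean of three experiments.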
# [12] = target: T1, Eukaryotic initiation factor 4A-I; assay: Inhibition of recombinant eIF4A1 assessed as eIF4A1/[32P]mRNA complex formation after 10 mins by scintillation counting
# Method in brief: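 Binding of eIF4AI to radiolabelled RNA. Mean of three experiments with standard error of the mean.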
# [13] = Metabolic stability in human liver microsomes assessed as compound remaining after 1 hr; format: ADME, Microsome; settings: read-out: Stability
# Method in brief: (§3)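 Incubation with human or murine liver microsomes, read as percent compound remaining after 1 h.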
# [14] = Permeability of the compound by PAMPA assay at pH 5; format: ADME
# Mus musculus [15] = assay: Hematotoxicity in C57Bl/6 mouse assessed as effect on […] T cells at 0.2 mg/kg, ip administered for 5 days measured 2 hrs post last dose by FACS analysis; format: organism-based, T-cell; set-up: dose 0.2 mg/kg, route intraperitoneal; settings: in vivo
# Mus musculus [16] = assay: Hematotoxicity in C57Bl/6 mouse assessed as effect on B220 pre-B/B cells at 0.2 mg/kg, ip administered for 5 days measured 2 hrs post last dose by FACS analysis; format: organism-based; set-up: dose 0.2 mg/kg, route intraperitoneal; settings: in vivo
# lymphoma = assay: Potentiation of doxorubicin antitumor activity against mouse Eu-myc/myr-AKT lymphoma cells xenografted in C57Bl/6 mouse assessed as tumor-free survival at 0.2 mg/kg, ip administered daily for 5 days; format: functional, organism-based; set-up: dose 0.2 mg/kg
# Method in brief: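 C57Bl/6 mice, 6-8 weeks old, received 10^6 Eμ-myc/(myr)Akt lymphoma cells intravenously. Dosing began when tumours were palpable: test agent 0.2 mg/kg i.p. daily for 5 d in PEG 400/5.2% Tween 80, with doxorubicin 10 mg/kg given once on day 2. n=5 per group. Read-out was tumour-free survival (Kaplan-Meier).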
# [17] = target: T1, Eukaryotic initiation factor 4A-I; assay: Inhibition of eIF4A1-mediated protein synthesis in human BJAB cells assessed as inhibition of [35S]Met incorporation after 72 hr by scintillation counting; format: cell-based; method in brief: as §2
# [18] = Metabolic stability in human plasma assessed as compound remaining after 3 hrs; format: ADME, cell-free; settings: read-out: Stability
# Method in brief: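 Stability in human plasma measured as percent compound remaining after 3 h.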
# Mus musculus [19] = assay: Hematotoxicity in C57Bl/6 mouse assessed as effect on Ly-6G myeloid cells at 0.2 mg/kg, ip administered for 5 days measured 2 hrs post last dose by FACS analysis; format: organism-based; set-up: dose 0.2 mg/kg, route intraperitoneal; settings: in vivo
# [20] = Metabolic stability in mouse liver microsomes assessed as compound remaining after 1 hr; format: ADME, Microsome; settings: read-out: Stability; method in brief: as §3
# [21] = Permeability of the compound by PAMPA assay at pH 7.4; format: ADME
smiles,measurement,setting,value
COc1ccc(C23Oc4cc(OC)cc(OC)c4C2(O)C(O)C(C(=O)NOCCO)C3c2ccccc2)cc1 (racemic),inhibition,[1],Active
same,inhibition,[2],Active
CONC(=O)[C@H]1[C@@H](O)[C@@]2(O)c3c(OC)cc(OC)cc3O[C@@]2(c2ccc(OC)cc2)[C@@H]1c1ccccc1,solubility,[3],> 150 mg/mL
same,solubility,[4],> 150 mg/mL
same,inhibition,[5],inactive
same,Activity,Mus musculus [6],Non-toxic
same,fraction unbound at 4 h,[7],0.18
same,pIC50,[8],7.70
same,inhibition,[9],Active
same,solubility,[10],> 150 mg/mL
same,inhibition,[2],Active
same,permeability,[11],permeable
same,pIC50,BJAB,8.82
same,inhibition,[12],Dose-dependent effect
same,remaining at 1 h,[13],> 95%
same,permeability,[14],permeable
same,Activity,Mus musculus [15],Non-toxic
same,Activity,Mus musculus [16],Non-toxic
same,Activity,lymphoma,Active
same,pIC50,[17],9.30
same,remaining at 3 h,[18],100%
same,Activity,Mus musculus [19],Non-toxic
same,remaining at 1 h,[20],> 95%
same,permeability,[21],permeable
COC(=O)[C@H]1[C@@H](O)[C@@]2(O)c3c(OC)cc(O[C@@H]4O[C@@H]([C@H](O)CO)CO[C@H]4OC)cc3O[C@@]2(c2ccc(OC)cc2)[C@@H]1c1ccccc1,inhibition,[5],inactive
same,inhibition,[8],Active
same,inhibition,[9],Active
same,inhibition,BJAB,Active
same,inhibition,[12],Dose-dependent effect
same,Activity,lymphoma,Active
same,inhibition,[17],Active
COc1ccc(C23Oc4cc(OC)cc(OC)c4C2(O)C(O)C(C(=O)NOCC2CC2)C3c2ccccc2)cc1 (racemic),inhibition,[2],Active
COc1ccc(C23Oc4cc(OC)cc(OC)c4C2(O)C(O)C(C(=O)NOCCOCCOCCNC(C)=O)C3c2ccccc2)cc1 (racemic),inhibition,[1],Active
same,inhibition,[2],Active
CONC(=O)[C@@H]1[C@H](O)[C@]2(O)c3c(OC)cc(OC)cc3O[C@]2(c2ccc(OC)cc2)[C@H]1c1ccccc1,inhibition,[2],inactive
COc1ccc([C@@]23Oc4cc(OC)cc(OC)c4[C@]2(O)[C@H](O)[C@H](C(=O)c2ccc(CO)o2)[C@H]3c2ccccc2)cc1,inhibition,[2],Active
CONC(=O)C1C(O)C2(O)c3c(OC)cc(OC)cc3OC2(c2ccc(OC)cc2)C1c1ccccc1 (racemic),inhibition,[2],Active
